Screening results from PubChem BioAssay.
PostGolgi yeast: growth inhibition of a yeast mutant, post-Golgi transport screen; inhibition, % at 10 µM; 98,000 compounds, 0.9% hits; AID 739; post-Golgi transport phenotypic cell assay;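 further: yeast cells grown in 1536-well plates; yeast grown about 18 h at 30C before absorbance read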
E coli WT exp: growth inhibitors of E. coli BW25113 wild type; OD600 absorbance; 98,000 compounds, 0.15% hits; AID 710; growth inhibition, % at 100 µM;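 active means growth inhibition above about 50% at one test dose, limit read from the data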;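 further: growth measured after 20 h incubation at 37 °C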
Her2 expr inh: lowers expression of human Her2 kinase | P04626 | SKBR-3 HER2 protein level, AlphaScreen, 18-24 h; hits give low values | 65,000 compounds, 0.69% hits | HER2 level % of control, % at 10 µM | AID 645;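 active means HER2 level under 5% of the carrier-only control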;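 further: lower value means stronger loss of Her2 protein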
Ecoli tolC: growth inhibitors of E. coli BW25113 tolC mutant. OD615. growth inhibition, % at 10 µM (by protocol). 65,000 compounds, 2.2% hits;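 active means growth inhibition at or above a cutoff equal to the mean over every tested compound plus 3 SD, cut at about 60% in these data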;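 further: growth measured after 20 h incubation at 37 °C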
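Test system – E. coli BW25113 ΔtolC::kan, tolC deletion mutant strain · Detection – OD at 615 nm · Buffer or medium – LB with kanamycin 50 µg/mL · Times – 20 h compound exposure of bacteria at 37 °C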
PostGolgi ctrl: inhibits growth of the yeast control strain. efflux-deficient yeast background strain, growth absorbance A615, 16 h. inhibition, % at 10 µM. 98,000 compounds, 5% hits
Numbers stand for hits; n = inactive; x = no result shown. Most compounds without a hit are left out; they make up all but 6.6% or so of the library. Unless noted, no stated cut-off is given here; in the data, active means inhibition above about 30%; inactive means the rest.

SMILES | PostGolgi yeast | E coli WT exp | Her2 expr inh | Ecoli tolC | PostGolgi ctrl
O=C(NCc1ccco1)c1ccc(S(=O)(=O)N2CCCc3ccccc32)cc1 | n | n | n | 71 | n
CC(=NCc1ccco1)c1c(O)n(C2CCCCC2)c(=O)[nH]c1=O | n | n | n | n | 44
COc1ccc(/C=N/NC(N)=S)cc1OC(=O)c1cccc2ccccc12 | n | n | x | x | 65.0
O=c1[nH]c2ccc(S(=O)(=O)N3CCN(c4ccccc4F)CC3)cc2s1 | n | n | n | 99.5 | 30.8
O=C(Cn1cc([N+](=O)[O-])cn1)Nc1ccn(Cc2c(F)c(F)c(F)c(F)c2F)n1 | n | n | x | x | n
COc1ccccc1C(=O)Nc1cccc(-c2cn3ccsc3n2)c1 | n | n | n | n | 38
COc1ccc(S(=O)(=O)N2CCCC(C(=O)NC3CCCCC3)C2)cc1 (configuration not stated) | n | n | n | n | 31.6
Cc1cc2nc(SCC(=O)N(C)C)c3c(c2cc1C)CCCC3 | n | n | x | x | 30.9
O=C(c1ccc(Cl)cc1)N1CCC(O)(CSc2ccc(Cl)cc2)CC1 | n | n | x | x | 45.0
Cc1ccc(NC(=O)C2CCN(S(=O)(=O)c3c(C)n[nH]c3C)CC2)nc1 | n | n | n | n | 35
O=C(CN1C(=O)COc2ccccc21)N(CCCN1CCOCC1)CC1CC=CCC1 (configuration not stated) | n | n | n | n | n
N#Cc1nc(COc2cccc(Cl)c2)oc1N1CCCC1 | n | n | n | n | n
COc1cccc(C(=O)Nc2nnc(-c3ccc(F)cc3)o2)c1 | x | x | n | n | x
CC(C)NC(=O)c1ccc2c(c1)N(CC(=O)N1CCOCC1)C(=O)C(C)(C)O2 | n | n | n | n | n
COc1ccc(OC)c(S(=O)(=O)N2CCN(c3c(C)cccc3C)CC2)c1 | n | n | n | 64.9 | n
Cc1cc(C)c(NC(=O)CC(C)(C)C)c(Cl)c1 | n | n | x | x | n
Cc1cc(OCc2nn[nH]n2)c2c(C)c(CC(=O)O)c(=O)oc2c1 | n | n | n | n | n
Cc1cc(C)n2c(SCc3ccc(C#N)cc3)nnc2n1 | n | n | n | n | n
C(=C\c1ccccc1)/CSc1nnc(-c2ccccn2)n1Cc1ccco1 | n | n | n | 93 | 45
COc1ccc(CCNc2cc(=O)[nH]c(N)n2)cc1 | n | n | n | n | n
CCOC(=O)c1cnc2c(N=Nc3ccccc3)c(N)nn2c1N | n | n | x | x | n
Cc1nn(CC(=O)Nc2sc3c(c2C#N)CCC(C(C)(C)C)C3)c(C)c1[N+](=O)[O-] (configuration not stated) | n | n | x | x | 35
Cc1cccc(C)c1NC(=O)N1CCC(n2cnc3ccccc32)CC1 | n | n | n | n | n
COC(=O)C1Cc2c([nH]c3ccccc23)CN1 (configuration not stated) | n | n | -19 | n | n
Cc1ccc2nc3c(cc(C#N)c(=O)n3CCN3CCOCC3)c(=O)n2c1 | x | x | n | n | x
SMILES | PostGolgi yeast | E coli WT exp | Her2 expr inh | Ecoli tolC | PostGolgi ctrl
Cc1nnc(-c2cccc(Br)c2)c2cn(-c3ccc(Br)cc3)nc12 | 64 | n | x | x | 49
COc1cccc(C(=O)/C=C/Nc2ccc(S(=O)(=O)Nc3cccc(C(C)=O)c3)cc2)c1 | n | n | x | x | 42
O=C(NCc1cccnc1)c1ccccn1 | n | n | n | n | n
CCCCCCOC(=O)C[N+](C)(C)CCOC1CC2CCC1(C)C2(C)C (configuration not stated) | n | n | x | x | 37
COc1ccc(S(=O)(=O)N2CCN(c3cccc(C)c3C)CC2)cc1 | n | n | n | n | 34.6
Cc1cc(N2CCC3(CC2)OCCO3)n2nc(C)c(-c3ccc(Cl)cc3)c2n1 | x | x | -19.1 | n | x
CN1/C(=C\C(=O)c2ccco2)C(C)(C)c2ccccc21 | n | n | n | n | n
O=C(COCc1nc2ccccc2c(=O)[nH]1)NC1CCCC1 | n | n | n | n | n
CCn1c(SC)nnc1-c1sc2cc(Cl)ccc2c1Cl | n | n | n | 76.6 | 69.8
COc1ccc(-c2[nH]ncc2/C=N\NS(=O)(=O)c2ccc(Cl)cc2)cc1 | n | n | x | x | 31
Cc1onc(-c2ccccc2)c1C(=O)Nc1cc(C(F)(F)F)ccc1N1CCOCC1 | n | n | n | n | 43
CCCCN=c1scc(-c2ccc3c(c2)NC(=O)CO3)n1N=C1CCCC1 | n | n | x | x | 65
CC(C)c1nc(SCc2c(F)cccc2Cl)c2c(=O)n(C)c(=O)n(C)c2n1 | n | n | n | n | n
CC1=CC(C)(C)N(C(=O)CSc2ncn[nH]2)c2ccc(C)cc21 | n | n | x | x | n
COc1ccc(S(=O)(=O)N2CCN(Cc3ccccc3)CC2)cc1 | n | n | n | n | n
NC(=O)C1CCN(S(=O)(=O)c2cccc(S(=O)(=O)N3CCCCC3)c2)CC1 | n | n | n | n | n
N#Cc1c(NC(=O)c2ccc(Cn3cc(Br)cn3)o2)sc2c1CCCCCC2 | n | n | n | 61 | n
CCc1ccccc1N1CSC2=C(C#N)C(c3ccccc3F)CC(=O)N2C1 (configuration not stated) | n | n | n | n | 34
CCCCOC1(c2ccccc2)OC(=O)c2ccccc21 (configuration not stated) | n | n | x | x | n
Cc1cc(OCc2nn[nH]n2)c2c(C)c(Cc3ccccc3)c(=O)oc2c1 | n | n | n | n | 32.0
Cc1ccc(S(=O)(=O)N2CCN(CC(=O)NC3CCCc4ccccc43)CC2)c(C)c1 (configuration not stated) | n | n | x | x | 32.7
O=C(Nc1nnc(C2CC2)o1)c1ccc(S(=O)(=O)N2CCCc3ccccc32)cc1 | 33 | n | n | 100 | n
Cc1cc(N2CCCCCC2)nc(-c2ccccc2O)n1 | n | n | n | 81 | 34
O=C1c2ccccc2C(O)(c2ncc[nH]2)N1CCc1ccccc1 (configuration not stated) | n | n | x | x | n
CCC(Oc1ccccc1)C(=O)Nc1ccc(-c2nnc(-c3ccco3)o2)cc1 (configuration not stated) | n | n | n | 66.1 | n
CCC(=O)N1CCCc2cc(S(=O)(=O)N3CCCc4ccccc43)ccc21 | n | n | n | n | 35
COc1ccccc1Nc1nc(N)nc(-c2cc3ccccc3o2)n1 | n | n | n | n | n
Cc1ccccc1CSCCNS(C)(=O)=O | n | n | x | x | n
Cc1ccc(SCC(=O)Nc2ccccc2C(=O)O)cc1 | n | n | x | x | n
COc1ccc(-n2cnc3cc(NCc4cccs4)ccc32)cc1 | n | n | n | 98.0 | n
